Reference: ChEMBL document CHEMBL4513216, “Probing the Open Global Health Chemical Diversity Library for Multistage-Active Starting Points for Next-Generation Antimalarials” (ACS Infect Dis, 2020)

Assay: Toxicity liver stage against HepG2, at 10uM
Type: cell-based
Set-up: test concentration 10 uM, cell line HepG2-A16-CD81EGFP
Details: human, HepG2-A16-CD81EGFP cells; read-out: INHIBITION
Outline: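 Uninfected HepG2-A16-CD81EGFP cells, 3 × 10^3 per well, 1536-well, plated on prespotted compound at 10 μM final, parasite-free screening media added to match infected plates; puromycin 10 μM positive, DMSO 0.5% negative; run in parallel with 48 h PbLuc assay at 37 °C, 5% CO2; viability by CellTiter-Glo luminescence, normalized to controls.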

Compound | cytotoxicity at 10 µM [%]
Cc1ccccc1OCCC(=O)N1CCc2nc(C)n(C)c(=O)c2CC1 | -0.852
Cc1nn(C(C)C)c(C)c1S(=O)(=O)Nc1ccc(C(=O)O)c(Cl)c1 | -9.5
O=C1NCCN(CC2CCCCC2)C1CC(=O)N1CCc2n[nH]cc2C1 (configuration not stated) | -3.76
CN(C)CCO[C@H]1CN(C(=O)c2ccc(C#N)cc2)[C@@H]2COC[C@H]12 | 0.929
O=C(CCc1ccsc1)Nc1cnccc1O | 9.56
Cc1ocnc1C(=O)N1CCCN(Cc2cscn2)CC1 | -7.22
CC1(Cc2cccnc2)NCCc2[nH]cnc21 (configuration not stated) | 12.1
CCc1noc(CC)c1CNC(=O)Nc1cccc([S+](C)[O-])c1 (configuration not stated) | 13.4
O=C(c1cnc(-c2ccccn2)s1)N1CCCC(n2cccn2)C1 (configuration not stated) | -11.9
O=C1CC(c2cccnc2)C2(CCN(C(=O)c3ccncc3)CC2)N1 (configuration not stated) | -6.64
CN(C)CCN1CCOCC2(CCCN(C(=O)c3ccccc3)C2)C1 (configuration not stated) | 5.31
CCC(C)C(=O)NCc1cc(Br)c(OC)c(OC)c1 (configuration not stated) | 2.42
Cc1[nH]ncc1CCCNC(=O)N1CCC(CC(N)=O)CC1 | 5.45
CN(C)C(=O)CN1C[C@H]2CC[C@@H](C1)N(Cc1c(F)cccc1Cl)C2 | 5.48
CCCn1nccc1NC(=O)CN1CCc2cnc(CC)nc2C1 | 2.31
Cn1ncc2c(=O)[nH]c(CN(Cc3ccco3)C3CCCC3)nc21 | 20.8
COCCS(=O)(=O)NC(C)c1ccccc1Br (configuration not stated) | 1.02
O=C(CN1CCc2ccccc21)Nc1ccc(OC(F)F)cc1 | 16.8
CC/C=C(/C)C(=O)N1CCN(C2=NCC(C)S2)CC1 (configuration not stated) | -145
CCS(=O)(=O)N1CCC2(CC1)CN(c1cncnc1)C(=O)CO2 | 6.91
CC(CNCc1ccc(Br)cc1)Oc1ccccn1 (configuration not stated) | 5.36
Cc1noc(CN2CCN(c3cncc(Cl)n3)CC2)n1 | 2.74
CN(C)c1nccnc1C1CCN(C2CCCCC2O)CC1 (configuration not stated) | 8.12

Compound | cytotoxicity at 10 µM [%]
CCS(=O)(=O)N1CCCC2(CCCC(=O)N2C)C1 (configuration not stated) | 8.86
Cc1csc(CN2CC[C@H]3C(=O)N(c4cccnc4)CCO[C@H]3C2)n1 | 6.31
Cc1cc(C(=O)NCC2SCCc3ccccc32)no1 (configuration not stated) | 3.41
CNC(=O)c1c[nH]nc1C1CCCN1c1ncccn1 (configuration not stated) | 10
CNc1cc2c(nn1)CCN(C(=O)c1cccc3c1OCCO3)C2 | -5.13
COCCCC1(CO)CCCN(C(=O)c2cnc(C3CC3)nc2)C1 (configuration not stated) | -39.7
CN1CCC(CNC(=O)NCc2ccc(F)cc2)CC1 | -10.1
CCn1cc(NC(=O)CN2CCC(Oc3ccc(F)cc3)CC2)c(C)n1 | 9.25
CCc1nnc2ccc(NCC3(O)CCOCC3)nn12 | -0.439
CCCC(NC(=O)c1cc(C)c(F)cc1F)c1nnn[nH]1 (configuration not stated) | -2.59
CCN1CC[C@@]2(C(=O)N3CCOCC3)CCN(C(=O)C(C)C)CC[C@@H]12 | -11.5
COCCOCCNC(=O)C(C)Oc1ccccc1C(F)(F)F (configuration not stated) | 0.295
O=C(c1ccc2c(c1)CCO2)N1CCN(c2ccc(Cl)cn2)CC1 | 9.56
Cc1ccc(NC(=O)N2CCC(NC(=O)c3ccc(C)o3)CC2)cc1 | 0.385
CNS(=O)(=O)c1cccc(CNC(=O)c2c(C)oc(C)c2C)c1 | -1.3
Cc1nn(C)c(Cl)c1C1CCCN1CC(=O)NCc1ccccn1 (configuration not stated) | -2.07
Cc1cc(C(=O)N2CCc3[nH]cnc3C2C(=O)O)c(-c2ccccc2)o1 (configuration not stated) | -1.33
Cc1cc(CCC2CN(Cc3ccccc3C(=O)O)CCO2)ncn1 (configuration not stated) | -19.9
COc1ncccc1NC(=O)N(Cc1ccc(C(N)=O)cc1)C1CC1 | 6.66
CN(CCS(=O)(=O)c1cc(Cl)ccc1Cl)CC(=O)Nc1ccc(F)cc1 | 8.9
Cn1cc(C(=O)N2CCCC(Cc3cnccn3)C2)cn1 (configuration not stated) | -8.16
CNc1cccc(C2CCN(C(=O)c3cccnc3)CC2)n1 | -7.27
Cn1cc(NC(=O)Cc2cccs2)c(=O)n(C)c1=O | 0.393

Compound | cytotoxicity at 10 µM [%]
CCc1cc(=O)[nH]c2nnc(SCC(=O)N3CCC(C)CC3)n12 | -5.43
Cc1nn(C)c(C)c1S(=O)(=O)N1CC[C@@H]2O[C@@H](C)C[C@H]2C1 | 7.15
O=C(NCCN1CCOCC1)c1ccc(-n2ccc3ccccc32)s1 | -1.27
CCC[C@@H](NC(N)=O)C(=O)N1Cc2ccccc2-c2ccccc2C1 | 5.17
CCNc1cc2c(nn1)CCN(C(=O)c1ccc(-n3cccn3)nc1)C2 | 5.05
O=C(Cn1nc(-c2ccc(F)cc2)oc1=O)NCc1ccccc1F | -9.04
Cn1cnc2c1CCN(Cc1nc(-c3ccco3)no1)C2 | 0.887
CNc1ccnc(N2CCC(c3nnc(CN4CCCC4)n3C)CC2)n1 | 0.715
CN1CCOC(CNCc2coc(-c3cccc(Cl)c3)n2)C1 (configuration not stated) | -15.9
COc1cccc2ccn(CC(=O)NC(C)C)c12 | -37
NC(=O)c1cccc(OCCC(=O)NC2CCc3c(F)cccc32)c1 (configuration not stated) | 9.86
COCCOc1ncccc1C(=O)N(C)c1nccs1 | -44.1
CCOC(=O)c1n[nH]cc1CN1CCCC(N(C)Cc2ccccc2)C1 (configuration not stated) | -1.44
c1cncc(COCC2CN(Cc3cccnc3)Cc3ccnn3C2)c1 (configuration not stated) | -136
CNc1nc(C(=O)N2CCCN(c3ccnc(C)c3)CC2)cs1 | 6.37
Cc1[nH]ccc1C(=O)NC1CCC(N2C(=O)CCC2=O)CC1 (configuration not stated) | -3.81
CCN1C[C@H]2CCN(C(C)=O)CC[C@H]2S1(=O)=O | 0.0452
CCOC(=O)CCCc1ccc2c(c1)CC(=O)N2 | 1.23
Cc1noc(C)c1CN1CC[C@H]2OCC[C@@]2(C(=O)N2CCOCC2)C1 | -77.2
O=C1CCc2cc(OCCN3CCc4cncnc4C3)ccc2N1 | -7.2
CCC(C)c1ccc(NC(=O)C2CCN(C(=O)N(C)C)CC2)cc1 (configuration not stated) | -7.29
Cc1cc2c(N3CCCC(OCc4cccnc4)C3)ncnc2s1 (configuration not stated) | 39
Cc1ccsc1CN(C)Cc1ncccc1C(=O)O | -2.55

Compound | cytotoxicity at 10 µM [%]
CCn1c(NCc2ccc(OC)cc2)nc2c(C)nn(C)c2c1=O | 4.23
Cc1cc(C(=O)N2CCN(C)CC2)nn1CC(=O)NCc1ccccn1 | -3.58
c1ccc(N2CCC3(COCCN(Cc4cccs4)C3)C2)nc1 (configuration not stated) | 1.85
CN(C)c1nc(CNC(=O)Nc2cccc([S+](C)[O-])c2)cs1 (configuration not stated) | -5.27
O=C(NCC1(Sc2ccccc2)CC1)c1cc[nH]n1 | -5.96
NS(=O)(=O)c1ccc(C(=O)N2CCCC2c2ccccc2)o1 (configuration not stated) | -6.48
CC(C)=CCN1CCNC(=O)C1CC(=O)N1CCc2sccc2C1 (configuration not stated) | 0.429
N#Cc1cnc(NC2CCN(C(=O)C3CCCCC3)CC2)c(Cl)c1 | -3.75
O=C1CCC2(CCCN(C(=O)c3ncc[nH]3)C2)CN1CCc1c[nH]cn1 (configuration not stated) | -2.47
Cc1cnc(CN2CCOC(CNc3cccnn3)C2)cn1 (configuration not stated) | -5.15
Cc1c(Cl)cccc1NC(=O)CN(Cc1cccnc1)C(C)C | 4.77
O=C(Cc1c(F)cccc1Cl)N1CCC(Nc2cccnn2)CC1 | -4.92
Cc1cc(N2CCCN(C(=O)CSCC3CC3)CC2)ccn1 | -1.9
C[S+]([O-])CCNC(=O)N1CCSC(C)(C)C1 (configuration not stated) | -0.0105
COCC(=O)NCCCn1nc2ccccn2c1=O | 11.8
O=C(NS(=O)(=O)c1ccc(F)cc1)C1CCOc2ccccc21 (configuration not stated) | 9.91
COc1ccc(Cl)cc1CS(=O)(=O)Cc1noc(C)n1 | 2.32
Cc1ccc(-c2n[nH]cc2CNCCn2cccn2)o1 | -11.2
Cc1cc(-c2nn(C)c(Cl)c2CN2CC[C@H](CO)[C@@H](O)C2)no1 | 2.45
CN1CCc2c(sc3c2C(=O)NC(C=Cc2ccccc2)N3)C1 (configuration not stated) | 6.33
COC(=O)N1CCC(Nc2cccc(F)c2C(C)=O)C1 (configuration not stated) | 11.2
CCn1c(SCC(N)=O)nnc1C(C)NC(=O)c1ccc(Cl)cc1 (configuration not stated) | -36.4
CCCc1cc(C(=O)N2CCOC(c3nc(-c4cccs4)no3)C2)no1 (configuration not stated) | 8.37

Compound | cytotoxicity at 10 µM [%]
O=C(c1ccco1)N1CC[C@@H](N2CCOCC2)[C@@H]1Cc1ccncc1 | -78.2
Cc1ccc(CNC(=O)c2c[nH]nc2NC(=O)C2CCC2)cc1 | 2.05
CCn1c(C)nnc1CN(C)C1CCN(Cc2sc(C)nc2C)C1 (configuration not stated) | 6.47
COCc1cc(N(Cc2ccsc2)C2CC2)n2ncnc2n1 | -3.75
CC(C)(C)OC(=O)NC(C)(C)c1noc(Cn2ccnc2)n1 | 8.73
Cc1noc([C@@H](C)NCc2ccc(F)cc2)c1C(=O)O | -5.57
O=C(NCCNC(=O)c1ccc(Cl)cc1)NCCn1cccc1 | 5.95
CN(C)c1cc(C2CCCN2)ccn1 (configuration not stated) | 5.8
CCc1cc(NCc2cccnc2N2CCCCC2)n2ncnc2n1 | 10.5
Cc1ncc2c(n1)CN(c1ncnc3[nH]ccc13)CC2 | -8.92
O=C(O)CSc1nc(-c2ccc3c(c2)CCC3)n[nH]1 | 1.88
Cn1nc2c(cc1=O)CN(CC(=O)Nc1cc(C(C)(C)C)no1)CC2 | -4.1
CC(CN1CCOC1=O)NC(=O)c1cccc2cc[nH]c12 (configuration not stated) | 6.2
Cn1cnnc1CCNC(=O)c1ccccc1OC1CCC1 | -2.94
CC(C)CN1CCN(C)C2(CCN(Cc3ccsc3)CC2)C1=O | 4.08
CN(C)C(=O)CNS(=O)(=O)c1cc(Br)ccc1F | -47.1
CC(C)NC(=O)Cn1ccc2c(Cl)cccc21 | 7.46
O=C(c1c[nH]c(=O)[nH]1)N1CCc2ccccc21 | 81.9
NCCn1cc(C(=O)NCc2ccccc2Cn2cccn2)nn1 | 3.41
Cn1cccc1C(=O)OCCNC(=O)c1ccccc1 | 14.7
